RTF Ca sens act – increases calcium sensitivity of human cardiac regulated thin filaments. AID 493008. activation, % at 7.2 µM. IANBD-labeled TnC RTF fluorescence at EC20 calcium; 0% EC20 calcium, 100% full calcium. P19429+P45379. 340,000 tested, 0.24% active;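 active = activation above the mean over all tested compounds plus 3 SD, cut at about 30% in these data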;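 note: rise in fluorescence read as greater calcium sensitivity of cardiac thin filaments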
Tn6 DDE FP – inhibitors of Tn6 peptide binding to human fibrin DD(E). Fibrin DD(E) TRITC-Tn6 fluorescence polarization displacement. inhibition, % at 8.3 µM. 370,000 tested, 0.21% active;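 active = inhibition above a per-campaign cutoff: mean of compounds within control limits plus 3 SD, cut at about 15% in these data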;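 note: 0% = median of all compound wells on the plate and 100% = blocking peptide control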
Keap1-Nrf2 PPI – disrupts human Keap1 binding to Nrf2 peptide; Keap1 Kelch-Nrf2 peptide fluorescence polarization, 1536-well; inhibition, % at 9.4 µM; 340,000 tested, 0.15% active; AID 504523; in the data active = inhibition above about 12%;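 note: human Keap1 Kelch domain with fluorescein labeled Nrf2 9mer peptide probe; 0% = neutral control wells and 100% = peptide positive control; higher means more block of Keap1 binding to Nrf2 peptide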
Cardiac RTF inh – cardiac RTF calcium desensitization | AID 493244 | 340,000 tested, 0.12% active | inhibition, % at 7.15 µM | IANBD-labeled cardiac RTF, Ca2+ fluorescence;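 active = inhibition above the mean inhibition of all tested compounds plus 3 SD, cut at about 17% in these data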;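 note: assay run at fixed EC70 calcium of 1.6 mM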
LANA DNA inh – KSHV C-LANA DNA binding inhibition. MBP-C-LANA/FAM-LBS DNA binding, fluorescence polarization. inhibition, % at 9 µM. 340,000 tested, 0.078% active;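 active = highest replicate inhibition at or above 60% at 9 µM, even if other replicates fall short; inactive = all replicates below 60% inhibition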;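 note: 0% = neutral control wells and 100% = 4 µM acridine orange control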
DDE Tn7 FP inh – inhibitors of Tn7 peptide binding to human fibrin DD(E). P02675. FP displacement of FITC-Tn7 peptide from fibrin DD(E); 0% = median of compound wells per plate. inhibition, % at 8.3 µM. 370,000 tested, 0.13% active;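 active = inhibition above the mean of compounds falling within the control limits plus 3 SD of them, cut at about 14% in these data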;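 note: 0% = plate median of compound wells and 100% = 10 µM Aha-Tn7 peptide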
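Assay system: Fibrin-DD(E) protein isolated from polymerized human fibrin clots; read-out basis: percent inhibition; medium: Tris/NaCl/CaCl2 buffer, pH 7.8; signal: FP measurement; incubation: 10 min plus 3 h, room temperature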
RTF inh confirm – cardiac RTF calcium sensitivity inhibition, confirmation; AID 504635; reconstituted cardiac thin filaments, calcium sensitivity fluorescence; inhibition, % at 7.15 µM; shares compounds with Cardiac RTF inh; 360 tested, 8% active; in the data active = inhibition above about 18%
* = called active by the depositor; . = not tested or not shown. Compounds with a hit are over-represented: about 0.73% of the library has one in this group of screens.

SMILES	RTF Ca sens act	Tn6 DDE FP	Keap1-Nrf2 PPI	Cardiac RTF inh	LANA DNA inh	DDE Tn7 FP inh	RTF inh confirm
COc1ccc(OC)c(CN2C(=O)COc3ccccc3C2c2nnnn2C2CCCC2)c1 (centres undefined)	.	1.8	.	.	.	-0.1	.
O=C(O)c1ccc(CNC(=O)c2ccccc2NC(=O)c2cccc([N+](=O)[O-])c2)cc1	2.3	0.4	2.6	18.0*	0.2	5.1	-4.3
O=C1C=C(O)c2c(O)cc(O)c(O)c2C1=O	-44.1	2.2	19.2*	31.5*	117.3*	2.1	.
CCc1ccc(Nc2n[n+](-c3ccccc3)c(-c3ccc(N(CC)CC)cc3)s2)cc1	33.4*	-1.0	-18.4	-61.2	3.5	-4.4	.
CCOC(=O)c1c(NC(=O)C2COc3ccccc3O2)sc2c1CCN(Cc1ccccc1)C2 (centres undefined)	0.4	-4.1	0.4	7.6	-0.4	-0.2	.
NC(=S)N=Nc1c(O)cc(O)c2[nH]c(=O)ccc12	-1.4	-6.1	15.5*	11.6	23.6	-0.6	.
CCOC(=O)[C@]12CCC=C1N(Cc1ccccc1)C(=O)[C@H](CC(=O)NCc1cccc(C(F)(F)F)c1)C2	.	-2.7	.	.	.	0.8	.
Cc1ccc(C)c(NC(=O)CN(C)C(=O)CSC(C)C(=O)Nc2cc(C)on2)c1 (centres undefined)	-5.9	-4.7	-4.1	19.0*	1.9	-4.1	-1.3
CNc1cccc(-c2ccc(N3CCN(C)CC3)nc2)n1	.	-2.4	.	.	.	-6.5	.
CC(C)(C)c1ccccc1NC(=O)c1ccc(-n2cncn2)c([N+](=O)[O-])c1	-2.0	1.9	-4.8	-3.4	0.8	5.8	.
O=C(Nc1cccc(Cl)c1)Nc1cc(S(=O)(=O)N2CCCCC2)ccc1Cl	-2.6	55.1*	1.5	0.3	0.1	4.7	.
Cn1c(Cn2cnc([N+](=O)[O-])n2)nnc1SCC(=O)Nc1ccccc1	-1.3	5.5	0.5	17.1*	0.8	0.1	-1.0
O=C(c1ccc(O)cc1)c1ccc(O)cc1O	-0.5	-6.7	0.9	2.8	12.1	-7.3	.
CCn1c(SCc2ccc(C(C)(C)C)cc2)nnc1-c1ccc(C(C)(C)C)cc1	.	-7.2	.	.	.	-2.1	.
O=C(NCCc1ccccc1)C1CCCN(S(=O)(=O)c2cccc3nonc23)C1 (centres undefined)	4.3	5.7	-6.5	-5.4	1.5	13.9*	.
CCOC1=C/C(=C/c2c(N)n3nc(CC(=O)N4CCCC4)sc3nc2=O)C=CC1=O	2.5	-6.5	-10.9	-2.9	52.0	0.5	.
CCOC(=O)[C@H](CCc1ccccc1)N[C@@H](C)C(=O)N1C(C(=O)O)C[C@@H]2CCC[C@@H]21 (some centres undefined)	1.5	-6.8	-1.3	23.4*	1.1	4.2	-3.2
CCCCN1C(=O)/C(=C/C=C2/CC(C)(C)CN2C)SC1=S	396.2*	4.7	-121.9	-456.5	-19.1	-39.8	.
Cc1c(C(C)(C)O)[nH]c2cc(C(F)(F)F)ccc12	2.3	2.3	-2.8	-2.9	0.5	6.1	.
N#C/C(=C\Nc1ccc2cn[nH]c2c1)c1nc(-c2ccccc2)cs1	-5.6	1.2	-1.3	-2.3	-3.2	-4.0	.
CCN(CC)CCNC(=O)c1ccc(Sc2ccc(C)cc2)c(NC(C)=O)c1	-0.5	10.2	-3.8	18.1*	-0.8	-10.1	-4.5
CCc1ccc(NC(=O)CN(N=Nc2nonc2C)c2nonc2C)cc1	-0.5	4.3	1.3	26.4*	1.0	-1.3	-3.6
Cc1ccc[n+](-c2[nH]c(=O)sc2/C=N/N=C(\[O-])CCn2c3ccccc3c3ccccc32)c1	0.0	-4.0	-3.2	-8.0	3.7	6.5	.
CC(C)(C)n1nnnc1C(c1cccc(C#N)c1)N1CCCCCC1 (centres undefined)	-4.4	-3.7	-2.6	23.1*	-0.9	-4.2	-1.5
CC1(C)Cc2cccc(OCC(O)CNCc3ccccn3)c2O1 (centres undefined)	-3.2	-2.3	-4.3	17.6*	-0.2	0.9	1.6
CCC[C@@H](/C=C/C(=O)OC(C)(C)C)Sc1ccc(N)cc1	.	4.0	.	.	.	1.6	.
CCOc1cc(/C=N/NC(=O)c2ccc(-c3csc(Nc4ccc(C)cc4)n3)cc2)ccc1OCC(=O)O	.	-3.2	0.1	.	2.1	2.7	.

Assay outcomes (PubChem)
